These results are taken from ChEMBL document CHEMBL1124334, “Hypolipidemic 2-[4-(1,1-dimethylethyl)phenyl]-4H-3,1-benzoxazin-4-ones. Structure-activity relationships of a novel series of high-density lipoprotein elevators” (1989).

Format in all cases: functional
Assay [1] is filed under the species Rattus norvegicus. Kind of assay: The compound was tested for % change in plasma triglycerides in normocholesterolemic rats at 0.2 % composition of dose with diet given in a period of 7 days. The method, boiled down:
(§1)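 Young male Wistar rats (120–150 g) fed basal powdered rodent diet ad libitum, with compound mixed into the diet at 0.2% w/w for 3 or 7 days. Plasma triglyceride and total cholesterol were then measured by standard enzymatic methods. Results are % change relative to controls.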

The test system of assay [2] is Rattus norvegicus. Description: Percent change in plasma total cholesterol in cholesterol-fed rats at 200 mg/kg dose given in a period of 3 days. The method, boiled down:
(§2)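 Young male Wistar rats (120–150 g), groups of eight, fed ad libitum rodent diet with 0.5% w/w cholesterol and 0.25% cholic acid for 10 days. Compound suspended in 0.5% w/w tragacanth mucilage and given daily by stomach tube over the final 3 days; controls got vehicle. After overnight starvation, rats were killed 3 h post final dose and cardiac blood taken into heparin.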

The species entered for assay [3] is Rattus norvegicus. Kind of assay: The compound was tested for % change in plasma total cholesterol in normocholesterolemic rats at 0.2 % composition of dose with diet given in a period of 7 days. The method, boiled down: as §1
The test system of assay [4] is Rattus norvegicus. Description: Percent change in plasma triglycerides in cholesterol-fed rats at 200 mg/kg dose given in a period of 3 days. The gist of the method: as §2
The test system of assay [5] is Rattus norvegicus. Description: Percent change in plasma HDL cholesterol in cholesterol-fed rats at 200 mg/kg dose given in a period of 3 days. The gist of the method: as §2
Assay [6] is described as follows: Ratio of plasma HDL cholesterol/total cholesterol at 25 mg/kg for 3 days. The method, boiled down:
as §2

In assay [7] the test system is Rattus norvegicus. Kind of assay: The compound was tested for % change in plasma triglycerides in cholesterol-fed rats at 50 mg/kg dose given in a period of 3 days. The gist of the method: as §2
The test system of assay [8] is Rattus norvegicus. Description: The compound was tested for % change in plasma HDL cholesterol in cholesterol-fed rats at 100 mg/kg dose given in a period of 3 days. The gist of the method: as §2
Assay [9] deals with Rattus norvegicus. Description: The compound was tested for % change in plasma HDL cholesterol in cholesterol-fed rats at 50 mg/kg dose given in a period of 3 days. The gist of the method:
as §2

Assay [10] deals with Rattus norvegicus. Description: The compound was tested for % change in plasma total cholesterol in cholesterol-fed rats at 100 mg/kg dose given in a period of 3 days. The gist of the method:
as §2

Assay [11] deals with Rattus norvegicus. Description: The compound was tested for % change in plasma total cholesterol in cholesterol-fed rats at 50 mg/kg dose given in a period of 3 days. The gist of the method:
as §2

The species entered for assay [12] is Rattus norvegicus. Description: Change in plasma total cholesterol in normocholesterolemic rats at 0.2 % composition of dose with diet given in a period of 3 days. The method, boiled down:
as §1

Assay [13] has as its system Rattus norvegicus. Kind of assay: The compound was tested for % change in plasma triglycerides in cholesterol-fed rats at 100 mg/kg dose given in a period of 3 days. The gist of the method: as §2
The species named for assay [14] is Rattus norvegicus. Kind of assay: tested for % change in plasma triglycerides in normocholesterolemic rats at 0.2 % composition of dose with diet given in a period of 3 days. The gist of the method: as §1
Assay [15] in a line: Ratio of plasma HDL cholesterol/total cholesterol at 100 mg/kg for 3 days. The gist of the method: as §2
In assay [16] the test system is Rattus norvegicus. Kind of assay: Ratio of plasma HDL cholesterol/total cholesterol at 200 g/kg for 3 days. As to conditions: in the assay text read “200 mg/kg” for “200 g/kg”. The method, boiled down:
as §2

Assay [17] in a line: Ratio of plasma HDL cholesterol/total cholesterol at 50 mg/kg for 3 days. The gist of the method: as §2
For assay [18], the species on record is Rattus norvegicus. Kind of assay: The compound was tested for % change in plasma triglycerides in normocholesterolemic rats at 0.2 % composition of dose with diet given in a period of 3 days. The gist of the method: as §1
For assay [19], the species on record is Rattus norvegicus. Description: Change in plasma triglycerides in normocholesterolemic rats at 0.2 % composition of dose with diet given in a period of 3 days. The gist of the method:
as §1

For assay [20], the species on record is Rattus norvegicus. Kind of assay: Tested for % change in plasma total cholesterol in normocholesterolemic rats at 0.2 % composition of dose with diet given in a period of 3 days. The method, boiled down:
as §1

The species named for assay [21] is Rattus norvegicus. Description: Tested for % change in plasma triglycerides in normocholesterolemic rats at 0.2 % composition of dose with diet given in a period of 3 days. The method, boiled down: as §1
The subject of assay [22] is Rattus norvegicus. Description: The compound was tested for % change in plasma HDL cholesterol in cholesterol-fed rats at 25 mg/kg dose given in a period of 3 days. The gist of the method:
as §2

In assay [23] the test system is Rattus norvegicus. Description: The compound was tested for % change in plasma total cholesterol in cholesterol-fed rats at 25 mg/kg dose given in a period of 3 days. The method, boiled down: as §2
In assay [24] the test system is Rattus norvegicus. Kind of assay: The compound was tested for % change in plasma triglycerides in cholesterol-fed rats at 25 mg/kg dose given in a period of 3 days. The gist of the method: as §2
Assay [25] deals with Rattus norvegicus. Description: % change in plasma triglycerides in cholesterol-fed rats at 100 mg/kg dose given in a period of 3 days administered orally. As to conditions: route oral. The gist of the method: as §2
Assay [26] is described as follows: Ratio of plasma HDL cholesterol/total cholesterol at 200 mg/kg for 3 days. The method, boiled down: as §2
Assay [27] concerns Rattus norvegicus. Description: The compound was tested for % change in plasma HDL cholesterol in cholesterol-fed rats at 200 mg/kg dose given in a period of 3 days;. The gist of the method:
as §2

Where [28] appears, read: dose 200 mg/kg, in the assay text read “200 mg/kg” for “25 mg/kg”.

In the case of `Cc1ccc2nc(-c3ccccc3)oc(=O)c2c1`, the Change is on record as -1% in [1]; -2% in assay [2]; -12% in [3]; -4% in [4]; -2% in [5]. Besides, in assay [6] (setting [28]), the Ratio turned out to be 4.
`CC(C)(C)c1ccc(-c2nc3ccc(Br)cc3c(=O)o2)cc1`: the Change in assay [1] is recorded as -40%; in assay [7], 6%; in [8] it was 71%; in [9], 40%; in [10], -25%; in [2], -25%. Further, the Change in [11] was -12%; in assay [12], -47%; in assay [3], -39%; in assay [13] it was -6%; in assay [4], -3%; in [14], -16%. The Change in [5] turned out to be 74%. The Ratio was found to be 110 in assay [15] and 49 in assay [17]. Moreover, the “Change in HDL/total cholesterol ratio” value in assay [16] came out at 114.
Consider `Cc1ccc2nc(-c3ccc(CC(C)(C)C)cc3)oc(=O)c2c1`, for which the Change in assay [18] is recorded as 16%; in assay [2], -12%; in [12], -10%; in assay [4], 23%; in assay [5], 28%. Besides, the Ratio in assay [6] (setting [28]) turned out to be 50.
For the compound `Cc1ccc2nc(-c3ccccc3C(C)(C)C)oc(=O)c2c1`, the Change in [1] is -13%; in [2] it was -6%; in assay [3], -11%; in [4], -25%; in assay [5], -3%. In addition, the Ratio in assay [6] (setting [28]) came to 6.
As to `CC(C)(C)c1ccc(-c2nc3ccc([N+](=O)[O-])cc3c(=O)o2)cc1`, the Change in [1] was -27%; in assay [2], -23%; in [3], 1%; in [4], -19%; in assay [5], -8%. Further, in assay [16], the “Change in HDL/total cholesterol ratio” value stood at 13.
With `CC(C)(C)c1ccc(-c2nc3ccc(I)cc3c(=O)o2)cc1`, the Change in assay [1] was -35%; in assay [2] it was -26%; in assay [3], -48%; in assay [4], -3%; in assay [5], 17%. Also, the “Change in HDL/total cholesterol ratio” value in [16] is listed as 50.
As for `Cc1ccc2nc(-c3ccc(C(C)C)cc3)oc(=O)c2c1`, the Change is recorded as 7% in assay [19]; -26% in assay [2]; -11% in [12]; -17% in [4]; 33% in assay [5]. The Ratio in assay [6] (setting [28]) is reported as 79.
For `Cc1ccc(NC(=O)c2ccc(C(C)(C)C)cc2)c(C(=O)O)c1`, the Change is -9% in [2]; 8% in [4]; -15% in assay [20]; -16% in assay [21]; 91% in [5]. The “Change in HDL/total cholesterol ratio” value in assay [16] worked out at 47.
On to `CCOC(=O)C(C)(C)Oc1ccc(Cl)cc1` [CLOFIBRATE], for which the Change is listed as -48% in [1]; -30% in [2]; -27% in assay [3]; -10% in [4]; -10% in [5]. Besides, in assay [16], the “Change in HDL/total cholesterol ratio” value is 8.
Regarding `Cc1ccc2nc(-c3ccc(C(C)(C)C)cc3)oc(=O)c2c1`, the Change in assay [1] was -33%; in assay [7], 21%; in [8], 15%; in [22], 30%; in [9], 31%; in assay [10], -34%. Also, the Change in assay [2] is -27%; in assay [23], -5%; in [11], -19%; in assay [3], -15%; in assay [4] it was -17%; in assay [24] it was -1%. Besides, the values for the Change in assay [25] and in assay [5] were -18% and 50%, respectively. For the same compound, the Ratio in assay [15] is listed as 65; in assay [26] it was 92; in [6] (dose 25 mg/kg), 31; in [17] it was 56.
`CC(C)(C)c1ccc(-c2nc3ccc(Cl)cc3c(=O)o2)cc1`: the Change is given as -36% in assay [1]; -18% in assay [2]; -31% in [3]; -30% in assay [4]; 16% in assay [5]. Besides, the “Change in HDL/total cholesterol ratio” value in assay [16] is given as 31.
Take `CC(C)(C)c1ccc(C(=O)Nc2ccc(Br)cc2C(=O)[O-])cc1.[Na+]`: the Change is -18% in [19]; 57% in assay [27]; -7% in assay [2]; -42% in assay [12]; 15% in assay [4]. In addition, in assay [16], the “Change in HDL/total cholesterol ratio” value was 64.
`Cc1ccc2nc(-c3cccc(C(C)(C)C)c3)oc(=O)c2c1`: the Change in assay [1] was 25%; in assay [2], 43%; in assay [3], -4%; in [4], 22%; in assay [5] it was 50%. Besides, the Ratio in assay [6] (setting [28]) stood at 3.
